Measured values from PMC4559355 (Journal of nuclear medicine : official publication, Society …, 2015).

Assays:
Mouse serum stability = type: in vitro ADME; details: mouse serum 0.5 mL + radiotracer 12.5 µL (0.74 MBq), 37°C, 60 min, ethanol precipitation of serum proteins, HPLC
DX3puroβ6 (αvβ6 +) cells = test: Cell binding and internalization, DX3puroβ6 cells; type: cell-based; details: in vitro, ratio x:1
How it was run: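 Radiolabelled tracer was incubated with DX3puroβ6 (αvβ6+) and DX3puro (αvβ6−) cells for 60 min, n = 4 per cell line and condition. Bound and internalized activity are each expressed as a fraction of total radioactivity, with SD. Uptake and internalization ratios are DX3puroβ6 over DX3puro values.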

[1] = HPLC analysis of urine metabolites; type: in vivo; details: mouse urine, ethanol precipitation
DX3puroβ6 tumor = test: Radiotracer stability in DX3puroβ6 tumor; type: in vivo, mouse; details: tumor collected 1 h after injection, homogenized, ethanol precipitation, HPLC
How it was run: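 Female athymic nude mice carried paired subcutaneous DX3puroβ6 and DX3puro xenografts (3 × 10^6 cells each, opposite flanks). After intravenous radiotracer, the DX3puroβ6 tumor was harvested at 1 h and homogenized. Proteins were removed by ethanol precipitation, and the supernatant was analysed by HPLC for intact radiotracer.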

[2] = test system: BxPC-3 tumor (αvβ6-positive); test: Biodistribution, BxPC-3 xenograft tumor; type: in vivo; details: BxPC-3 mouse model, ratio x:1
[3] = Stability in phosphate-buffered saline; type: physicochemical; details: formulated in phosphate-buffered saline
BxPC-3 tumor = test: Radiotracer stability in BxPC-3 tumor; type: in vivo, mouse; details: tumor collected 1 h after injection, homogenized, ethanol precipitation, HPLC
How it was run: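 BxPC-3 xenografts came from 3.5 × 10^6 cells injected subcutaneously in female athymic nude mice. Radiotracer was given intravenously. Tumor was excised 1 h later and homogenized. Proteins were precipitated with ethanol, and supernatant aliquots were analysed by HPLC for intact versus degraded radiotracer.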

[4] = test system: DX3puroβ6 tumor (αvβ6-positive); test: Biodistribution, DX3puroβ6 xenograft tumor; type: in vivo, mouse; details: ratio x:1; for DX3puroβ6/DX3puro tumor uptake ratio: paired DX3puroβ6–DX3puro mouse model
How it was run: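 Female athymic nude mice received subcutaneous DX3puro and DX3puroβ6 cells (3 × 10^6 each) on opposite flanks. Radiotracer in phosphate-buffered saline was given at 1.1–2.0 MBq/animal by tail-vein injection under 2% isoflurane. Mice were killed under 4% isoflurane at 1, 2 and 4 h (n = 3/time point). Tissues were rinsed and γ-counted; values are decay-corrected %ID/g, and ratios are taken from these.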

[5] = Biodistribution, nontumor organs; type: in vivo; details: female, athymic nude, mouse, iv, total radioactivity
[6] = paired mouse model, throughout (1, 2 and 4 h)
[7] = gallbladder, stomach, intestine

Structure (SMILES) | Radiotracer remaining intact in mouse serum (Mouse serum stability) [%] | Internalization ratio for the DX3puroβ6–DX3puro cell pair (DX3puroβ6 (αvβ6 +) cells) | Uptake (binding) ratio for the DX3puroβ6–DX3puro cell pair (DX3puroβ6 (αvβ6 +) cells) | Minor new peak in urine HPLC (slightly longer retention time) [1] [%] | Apparent metabolic breakdown of radioactivity extracted from DX3puroβ6 tumor (DX3puroβ6 tumor) | BxPC-3–to–blood ratio ([2]; 4 h) | BxPC-3–to–liver ratio ([2]; 4 h) | BxPC-3–to–pancreas ratio [2] | Stable in phosphate-buffered saline (time) [3] [h] | Apparent breakdown of radioactivity extracted from BxPC-3 tumor (BxPC-3 tumor) | DX3puroβ6/DX3puro tumor uptake ratio ([4]; 1 h) | DX3puroβ6/DX3puro tumor uptake ratio ([4]; 4 h) | DX3puroβ6 tumor–to–blood ratio [4, 6] | tissue uptake at 1 h [5, 7] [%ID/g] | tissue uptake at 1 h ([5]; pancreas) [%ID/g] | tissue uptake at 4 h ([5]; pancreas) [%ID/g] | DX3puroβ6 tumor–to–DX3puro tumor ratio [4, 6]
CC(C)C[C@H](NC(=O)[C@H](CC(=O)O)NC(=O)CNC(=O)[C@H](CCCNC(=N)N)NC(=O)[C@H](CC(C)C)NC(=O)[C@H](CC(N)=O)NC(=O)[C@@H]1CCCN1C(=O)[C@@H](NC(=O)[C@H](C)NC(=O)[C@H](CC(N)=O)NC(=O)CCOCCOCCOCCOCCOCCOCCOCCOCCOCCOCCOCCOCCOCCOCCOCCOCCOCCOCCOCCOCCOCCOCCOCCOCCOCCOCCOCCOCCNC(=O)c1ccc(F)cc1)C(C)C)C(=O)N[C@@H](CCC(N)=O)C(=O)N[C@H](C(=O)N[C@@H](CC(C)C)C(=O)N[C@@H](C)C(=O)N[C@@H](CCC(N)=O)C(=O)N[C@@H](CCCCN)C(=O)N[C@H](C(=O)N[C@@H](C)C(=O)N[C@@H](CCCNC(=N)N)C(=O)N[C@H](C(=O)NCCOCCOCCOCCOCCOCCOCCOCCOCCOCCOCCOCCOCCOCCOCCOCCOCCOCCOCCOCCOCCOCCOCCOCCOCCOCCOCCOCCOCCC(N)=O)[C@@H](C)O)C(C)C)C(C)C [compound 5, ^18F-FBA-PEG28-A20FMDV2-PEG28] | 80 | 41 | 20 | 18 | less than 20% | greater than 20 | greater than 20 | ≥ 9 | ≥ 4 | less than 20% | 6.5 | 10.7 | greater than 4.5 | < 15 | 0.46 ± 0.07 | 0.25 ± 0.07 | –
CC(C)C[C@H](NC(=O)[C@H](CC(=O)O)NC(=O)CNC(=O)[C@H](CCCNC(=N)N)NC(=O)[C@H](CC(C)C)NC(=O)[C@H](CC(N)=O)NC(=O)[C@@H]1CCCN1C(=O)[C@@H](NC(=O)[C@H](C)NC(=O)[C@H](CC(N)=O)NC(=O)c1ccc(F)cc1)C(C)C)C(=O)N[C@@H](CCC(N)=O)C(=O)N[C@H](C(=O)N[C@@H](CC(C)C)C(=O)N[C@@H](C)C(=O)N[C@@H](CCC(N)=O)C(=O)N[C@@H](CCCCN)C(=O)N[C@H](C(=O)N[C@@H](C)C(=O)N[C@@H](CCCNC(=N)N)C(=O)N[C@H](C(=O)NCCOCCOCCOCCOCCOCCOCCOCCOCCOCCOCCOCCOCCOCCOCCOCCOCCOCCOCCOCCOCCOCCOCCOCCOCCOCCOCCOCCOCCC(N)=O)[C@@H](C)O)C(C)C)C(C)C [compound 4, ^18F-FBA-A20FMDV2-PEG28] | 76 | 9.4 | 7.1 | – | – | – | – | – | ≥ 4 | – | – | – | greater than 2 | < 15 | – | – | greater than 2.5
